≈ marks a conversion by molar mass, not a printed value.
Experiments:
C. albicans yeast = experiment: Antimicrobial activity; format: cell-based, C. albicans SC5314
[1] = tested on: C. albicans hyphae (biofilm); experiment: Inhibition of Candida biofilm; format: cell-based, C. albicans SC5314
E. coli = experiment: Antimicrobial activity; format: cell-based; details: 24 h incubation; MIC100
Method in brief: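 E. coli from LB medium, inoculated into LB broth at 10⁵ CFU/mL in 96-well plates with test compound at 1–400 µg/mL. Concentrations re-tested in 1 µg/mL (low MIC) or 5 µg/mL (high MIC) steps. MIC is the lowest concentration giving 100% growth inhibition. Triplicate. Colistin positive control; compound-free culture negative control.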

[2] = tested on: methicillin-resistant Staphylococcus aureus (MRSA) LAC300; experiment: Antimicrobial activity; format: cell-based; details: 24 h, read-out: MIC, Bacteria S. aureus
[3] = experimental activities, −log MIC50, QSAR training set

CC(=O)N1CCN(c2ccc(OCC3COC(Cn4ccnc4)(c4ccc(Cl)cc4Cl)O3)cc2)CC1 (stereo not shown) [Ketoconazole, reference compound]
MIC (C. albicans yeast; 24 h, read-out: MIC, C. albicans Yeast): 3 µg/mL (≈ 5.65 µM)

COc1cc(C=C2SC(=S)NC2=O)ccc1OCc1cccc(C(F)(F)F)c1 [SR7]
MIC, C. albicans Yeast (C. albicans yeast; 24 h incubation, lowest concentration inhibiting 100% of growth (MIC100)): 125 ± 10 µg/mL (≈ 294 µM) | pMIC50 Yeast (C. albicans yeast; [3]): 3.579 M/L | hyphae inhibition ([1]; 10 μg/mL): 90% | MIC, C. albicans Hyphae ([1]; 24 h incubation, 100% inhibition of biofilm (hyphal) formation (MIC100)): 10 ± 3 µg/mL (≈ 23.5 µM) | pMIC50 Hyphae [1, 3]: 4.764 M/L | MIC, Bacteria E. coli (E. coli): 100 ± 5 µg/mL (≈ 235 µM)

CN[C@H](CC(C)C)C(=O)N[C@H]1C(=O)N[C@@H](CC(N)=O)C(=O)N[C@H]2C(=O)N[C@H]3C(=O)N[C@H](C(=O)N[C@H](C(=O)O)c4cc(O)cc(O)c4-c4cc3ccc4O)[C@H](O)c3ccc(c(Cl)c3)Oc3cc2cc(c3O[C@@H]2O[C@H](CO)[C@@H](O)[C@H](O)[C@H]2O[C@H]2C[C@](C)(N)[C@H](O)[C@H](C)O2)Oc2ccc(cc2Cl)[C@H]1O [Vancomycin]
MIC [2]: 3 µg/mL (≈ 2.07 µM)

Colistin [reference compound]
MIC, Bacteria E. coli (E. coli): 5 µg/mL

Triton X-100
erythrocyte hemolysis (positive control) (human erythrocytes): 100%
